Test [1] is filed under the species Homo sapiens. Briefly: Inhibition of p21 palmitoylation at a concentration of 10(ug/ml). Type of test: functional. In short, it runs like this:
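T24 cells seeded at ~25% confluency and attached overnight, treated 4 h with compound at 10 μg/mL, then labelled 2 h with [3H]palmitate (100–200 μCi/mL). Lysates in PBS-TDS, protein-normalized (100–300 μg), immunoprecipitated with Y13-259 anti-Ras antibody and Protein G agarose. Pellet radioactivity counted by scintillation. Percent inhibition vs untreated controls, one or two experiments.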

Test [2] deals with Fatty acid synthase (Homo sapiens) (UniProt P49327). The experiment in a line: Inhibition of fatty acid synthase at a concentration of 150 (uM). In short, it runs like this:
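Fatty acid synthase partially purified from HL-60 human promyelocytic leukemia cells. Lysate incubated with compound (150 μM), then activity read as rate of NADPH oxidation in presence of acetyl-CoA and malonyl-CoA. Percent inhibition reported as mean ± SEM, at least two experiments.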

The subject of another test is T-24. Briefly: Inhibition of human T24 cell proliferation. Type of test: functional, cell-based. In short, it runs like this:
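T24 human bladder carcinoma cells (H-[Val12]-ras overexpressing) in RPMI-1640 with 10% FBS, seeded at 10% confluency, allowed 24 h attachment, then exposed to varying concentrations up to 50 μg/mL for 72 h. Surviving cells measured by sulforhodamine B staining (MTS also used). IC50 vs untreated controls, mean ± SEM of at least three experiments.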

The species entered for test [3] is Homo sapiens. Briefly: The compound was tested for the inhibition of p21 palmitoylation at a concentration of 5(ug/mL). The test is classed as functional. In short, it runs like this:
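T24 human bladder carcinoma cells seeded at ~25% confluency in 60 mm dishes, attached overnight; treated 4 h with 5 μg/mL compound, then 2 h [³H]palmitate (100–200 μCi/mL). Lysed in PBS-TDS, protein-normalized (100–300 μg), immunoprecipitated with Y13-259 anti-Ras plus Protein G agarose, washed; pellet radioactivity counted. Percent inhibition of p21 palmitoylation vs untreated controls; six experiments, mean ± SEM.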

Chain of Fatty acid synthase (Homo sapiens) (P49327 whole entry, looked up): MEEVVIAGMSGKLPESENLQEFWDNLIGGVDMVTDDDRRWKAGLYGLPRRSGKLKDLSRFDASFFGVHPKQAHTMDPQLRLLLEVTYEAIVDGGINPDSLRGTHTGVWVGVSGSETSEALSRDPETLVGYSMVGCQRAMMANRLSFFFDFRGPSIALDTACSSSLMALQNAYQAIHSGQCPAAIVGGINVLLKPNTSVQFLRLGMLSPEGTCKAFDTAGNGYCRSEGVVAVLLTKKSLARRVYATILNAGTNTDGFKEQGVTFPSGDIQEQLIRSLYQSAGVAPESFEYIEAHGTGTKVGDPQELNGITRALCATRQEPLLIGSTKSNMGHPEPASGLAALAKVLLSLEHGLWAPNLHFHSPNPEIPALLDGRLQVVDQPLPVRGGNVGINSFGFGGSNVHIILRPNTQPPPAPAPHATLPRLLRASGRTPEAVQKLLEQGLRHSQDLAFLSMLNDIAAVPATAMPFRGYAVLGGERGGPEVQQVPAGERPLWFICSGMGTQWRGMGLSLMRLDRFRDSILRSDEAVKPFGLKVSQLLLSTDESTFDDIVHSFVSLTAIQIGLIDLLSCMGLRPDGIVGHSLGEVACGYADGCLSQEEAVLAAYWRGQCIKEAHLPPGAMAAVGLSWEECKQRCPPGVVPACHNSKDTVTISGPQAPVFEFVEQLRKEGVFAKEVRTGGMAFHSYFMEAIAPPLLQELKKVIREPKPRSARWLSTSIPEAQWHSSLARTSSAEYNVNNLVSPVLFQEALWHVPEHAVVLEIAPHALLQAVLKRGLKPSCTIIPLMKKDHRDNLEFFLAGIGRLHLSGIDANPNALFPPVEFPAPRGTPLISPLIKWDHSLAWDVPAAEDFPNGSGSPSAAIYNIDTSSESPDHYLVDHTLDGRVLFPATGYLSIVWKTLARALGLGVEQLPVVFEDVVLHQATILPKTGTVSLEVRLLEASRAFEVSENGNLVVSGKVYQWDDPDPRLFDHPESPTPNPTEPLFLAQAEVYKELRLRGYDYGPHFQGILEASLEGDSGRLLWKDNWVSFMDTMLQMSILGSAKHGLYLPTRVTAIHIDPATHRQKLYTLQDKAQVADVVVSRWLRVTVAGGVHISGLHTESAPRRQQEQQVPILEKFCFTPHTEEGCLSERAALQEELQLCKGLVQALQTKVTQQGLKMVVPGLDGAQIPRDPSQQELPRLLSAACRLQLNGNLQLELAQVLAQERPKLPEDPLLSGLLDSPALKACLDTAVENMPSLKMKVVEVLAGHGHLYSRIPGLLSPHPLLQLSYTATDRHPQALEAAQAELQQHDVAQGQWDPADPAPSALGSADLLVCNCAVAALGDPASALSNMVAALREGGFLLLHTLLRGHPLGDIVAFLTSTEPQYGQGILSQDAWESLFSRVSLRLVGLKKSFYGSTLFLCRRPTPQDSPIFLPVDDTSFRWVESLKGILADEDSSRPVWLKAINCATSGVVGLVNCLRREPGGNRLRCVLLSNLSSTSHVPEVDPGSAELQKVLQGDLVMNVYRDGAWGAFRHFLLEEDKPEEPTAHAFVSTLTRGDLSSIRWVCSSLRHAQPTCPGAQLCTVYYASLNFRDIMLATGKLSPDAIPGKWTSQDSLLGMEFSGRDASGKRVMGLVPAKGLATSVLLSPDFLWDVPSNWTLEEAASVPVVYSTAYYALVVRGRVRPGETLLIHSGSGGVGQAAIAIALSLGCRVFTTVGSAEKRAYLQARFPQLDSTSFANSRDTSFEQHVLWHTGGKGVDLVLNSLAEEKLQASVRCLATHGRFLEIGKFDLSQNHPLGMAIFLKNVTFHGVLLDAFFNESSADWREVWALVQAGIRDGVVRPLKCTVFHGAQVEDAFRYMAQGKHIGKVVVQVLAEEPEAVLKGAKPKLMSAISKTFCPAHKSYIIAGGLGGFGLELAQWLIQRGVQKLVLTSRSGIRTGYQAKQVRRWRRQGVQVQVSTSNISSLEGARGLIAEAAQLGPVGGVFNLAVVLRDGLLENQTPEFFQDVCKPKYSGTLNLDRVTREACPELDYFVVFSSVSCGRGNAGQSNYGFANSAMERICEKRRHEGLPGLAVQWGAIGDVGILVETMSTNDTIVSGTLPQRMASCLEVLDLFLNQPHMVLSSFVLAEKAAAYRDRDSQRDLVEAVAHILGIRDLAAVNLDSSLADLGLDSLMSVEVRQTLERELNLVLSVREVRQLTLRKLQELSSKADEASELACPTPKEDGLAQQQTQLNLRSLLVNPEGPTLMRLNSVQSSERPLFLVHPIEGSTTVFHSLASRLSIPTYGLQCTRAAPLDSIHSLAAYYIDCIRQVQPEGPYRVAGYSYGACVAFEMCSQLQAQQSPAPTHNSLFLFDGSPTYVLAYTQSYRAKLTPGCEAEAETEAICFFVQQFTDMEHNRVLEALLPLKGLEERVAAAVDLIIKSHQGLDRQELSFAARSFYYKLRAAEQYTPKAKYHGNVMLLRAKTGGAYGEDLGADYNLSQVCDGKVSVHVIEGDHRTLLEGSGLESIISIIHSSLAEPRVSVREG

On to `CCCCCCCCCCCCCCCC1OC(=O)[C@@H]2O[C@H]12` (some centres undefined), for which the inhibition (in general, the drop in the measured response relative to a control, in per cent) was determined as 35% in the test listed under Homo sapiens [1] and 0% in test [2]. Further, in the test with T-24, the IC50 (in general, the point on the concentration scale where inhibition reaches its midpoint) was found to be 140 µM.

For the compound `CCCCCCCCC1OC(=O)[C@@H]2O[C@H]12` (some centres undefined), the inhibition is 32% in the test filed under Homo sapiens [1] and 75% in test [2]. In addition, the IC50 with T-24 is over 240 µM.

Consider `CCCCCCCCCCCCCCCC(O)[C@H]1O[C@H]1C(N)=O` (some centres undefined), for which the figures for the inhibition (in the test filed under Homo sapiens [1]; in test [2]) were 40% and 10%, respectively. Half-maximal inhibition in the test with T-24 (IC50) was put at 190 µM.

Turning to `CCCCCCCCCCCCCCCC(=O)[C@H]1O[C@H]1C(=O)N(C)C`, the inhibition amounted to 31% in the test filed under Homo sapiens [1] and 0% in test [2]. For the same compound, the IC50 in the test on T-24 was determined as 40 µM.

Turning to `CCCCCCCCCCCCCCCCCC(=O)[C@H]1O[C@H]1C(=O)N(C)C`, the figures for the inhibition (in the test listed under Homo sapiens [1]; in test [2]) were 21% and 0%, respectively. The IC50 in the test on T-24 was 34 µM.

As to `CCCCCCCCCCCCCCCCCC(O)[C@H]1O[C@H]1C(=O)N(C)C` (some centres undefined), the figures for the inhibition (in the test filed under Homo sapiens [1]; in test [2]) were 0% and 3%, respectively. In the test on T-24, this compound displayed an IC50 of 52 µM.

With `CCCCCCCCCCCCCC(=O)[C@H]1O[C@H]1C(N)=O`, the inhibition in the test listed under Homo sapiens [1] is 47%; in test [2] it was 0%. The same compound showed an IC50 in the test with T-24 of 13 µM.

As to `CCCCCCCCCCCC1OC(=O)[C@@H]2O[C@H]12` (some centres undefined), the results for the inhibition (in the test filed under Homo sapiens [1]; in test [2]) were 19% and 4%, respectively. The IC50 with T-24 was over 200 µM.

Regarding `CCCCCCCCCC(O)[C@H]1O[C@H]1C(=O)N(C)C` (some centres undefined), the inhibition (in the test filed under Homo sapiens [1]; in test [2]) was 0% each time. The same compound showed an IC50 in the test on T-24 of 220 µM.

Take `CCCCCCCCCC(O)[C@H]1O[C@H]1C(N)=O` (some centres undefined): the values for the inhibition (in the test listed under Homo sapiens [1]; in test [2]) were 27% and 5%, respectively. Moreover, the IC50 in the test with T-24 was over 200 µM.

As for `CCCCCCCCCC(=O)[C@H]1O[C@H]1C(=O)N(C)C`, the inhibition was determined as 17% in the test filed under Homo sapiens [1] and 2% in test [2]. In addition, the midpoint of inhibition in the test with T-24, the IC50, lay at 77 µM.

In the case of `CCCCCCCCCCCC(O)[C@H]1O[C@H]1C(=O)N(C)C` (some centres undefined), the inhibition in the test listed under Homo sapiens [1] came to 0%; in test [2], 9%. Further, inhibition in the test on T-24 was half-maximal at 95 µM (IC50).

Turning to `CCCCCCCCC(=O)[C@H]1O[C@H]1C(N)=O`, the inhibition in the test listed under Homo sapiens [1] was determined as 42%; in test [2], 74%. For the same compound, 27 µM corresponded to half-maximal inhibition in the test with T-24 (IC50).

In the case of `CCCCCCCCC(O)[C@H]1O[C@H]1C(N)=O` (some centres undefined), the values for the inhibition (in the test filed under Homo sapiens [1]; in test [2]) were 16% and 4%, respectively. Further, the IC50 in the test with T-24 is over 220 µM.

In the case of `CCCCCCCCCCCCCC(O)[C@H]1O[C@H]1C(N)=O` (some centres undefined), the inhibition in the test listed under Homo sapiens [1] worked out at 34%; in test [2], 3%. The IC50 in the test with T-24 was found to be 110 µM.

As to `CCCCCCCCCCCC(O)[C@H]1O[C@H]1C(N)=O` (some centres undefined), the inhibition in the test listed under Homo sapiens [1] was 29%; in test [2], 6%. Besides, the IC50 with T-24 came to 130 µM.

Consider `CCCCCCCCCCCCCCCC(=O)[C@H]1O[C@H]1C(N)=O`, for which the values for the inhibition (in the test filed under Homo sapiens [1]; in test [2]) were 67% and 2%, respectively. In the test with T-24, this compound gave an IC50 of 12 µM.

Consider `CCCCCCCCCCCCCCCCCC1OC(=O)[C@@H]2O[C@H]12` (some centres undefined), for which the inhibition in the test listed under Homo sapiens [1] amounted to 45%; in test [2] it was 5%. This compound returned an IC50 in the test on T-24 of over 150 µM.

Regarding `CCCCCCCCCCCCCCCCCC(O)[C@H]1O[C@H]1C(N)=O` (some centres undefined), the inhibition in the test filed under Homo sapiens [1] came to 3%; in test [2], 0%. For the same compound, in the test with T-24, the IC50 was over 140 µM.

As to `CCCCCCCCCCCCCCCC(O)[C@H]1O[C@H]1C(=O)N(C)C` (some centres undefined), the inhibition (in the test filed under Homo sapiens [1]; in test [2]) was 0% each time. In the test on T-24, this compound came in with an IC50 of 62 µM.

With `CCCCCCCCCCCCCC1OC(=O)[C@@H]2O[C@H]12` (some centres undefined), the inhibition in the test filed under Homo sapiens [1] was determined as 2%; in test [2], 0%. In the test on T-24, this compound yielded an IC50 of over 180 µM.

For `CCCCCCCCC(O)[C@H]1O[C@H]1C(=O)N(C)C` (some centres undefined), the figures for the inhibition (in the test listed under Homo sapiens [1]; in test [2]) were 9% and 0%, respectively. In addition, the IC50 in the test with T-24 was over 190 µM.

Take `CCCCCCCCC(=O)[C@H]1O[C@H]1C(=O)N(C)C`: the figures for the inhibition (in the test filed under Homo sapiens [1]; in test [2]) were 0% and 1%, respectively. The IC50 in the test with T-24 was 140 µM.

As for `NC(=O)[C@H]1O[C@H]1C(=O)c1ccccc1`, the inhibition in the test listed under Homo sapiens [1] turned out to be 22%; in test [2], 85%. For the same compound, the midpoint of inhibition in the test with T-24, the IC50, lay at 15 µM.

On to `CCCCCCCCCCCCCC(O)[C@H]1O[C@H]1C(=O)N(C)C` (some centres undefined), for which the inhibition in the test listed under Homo sapiens [1] is 16%; in test [2], 5%. Further, in the test on T-24, the IC50 came to 69 µM.

For the compound `CCCCCCCCCCCCCCCCCC(=O)[C@H]1O[C@H]1C(N)=O`, the inhibition amounted to 28% in the test listed under Homo sapiens [1] and 0% in test [2]. In the test with T-24, this compound returned an IC50 of 17 µM.

As for `CCCCCCCCCCCC(=O)[C@H]1O[C@H]1C(N)=O`, the inhibition is 40% in the test listed under Homo sapiens [1] and 44% in test [2]. In addition, the IC50 with T-24 turned out to be 20 µM.

`C/C=C/C/C=C/CCC(=O)[C@H]1O[C@H]1C(N)=O` [CERULENIN]: the inhibition was 48% in the test filed under Homo sapiens [3] and 96% in test [2]. The IC50 with T-24 came to 17 µM.

In the case of `CCCCCCCCCC1OC(=O)[C@@H]2O[C@H]12` (some centres undefined), the inhibition is 33% in the test filed under Homo sapiens [1] and 40% in test [2]. This compound also yielded an IC50 in the test on T-24 of over 220 µM.

For `CN(C)C(=O)[C@H]1O[C@H]1C(=O)c1ccccc1`, the inhibition came to 59% in the test filed under Homo sapiens [1] and 3% in test [2]. Moreover, in the test with T-24, the IC50 is 29 µM.

`CCCCCCCCCC(=O)[C@H]1O[C@H]1C(N)=O`: the inhibition in the test filed under Homo sapiens [1] is 63%; in test [2] it was 92%. The compound further registered an IC50 in the test with T-24 of 7 µM.

Turning to `CCCCCCCCCCCC(=O)[C@H]1O[C@H]1C(=O)N(C)C`, the figures for the inhibition (in the test filed under Homo sapiens [1]; in test [2]) were 10% and 5%, respectively. Besides, in the test on T-24, inhibition was half-maximal at 49 µM (IC50).

Turning to `CCCCCCCCCCCCCC(=O)[C@H]1O[C@H]1C(=O)N(C)C`, the values for the inhibition (in the test listed under Homo sapiens [1]; in test [2]) were 0% and 2%, respectively. The same compound had an IC50 with T-24 of 40 µM.

Source of the values: ChEMBL document CHEMBL1132487, “Structure-activity studies of cerulenin analogues as protein palmitoylation inhibitors” (J Med Chem, 1999).
